Laboratory results published in ChEMBL document CHEMBL1124865, “Synthesis and biological evaluation of a series of parenteral 3'-quaternary ammonium cephalosporins” (J Med Chem, 1990).
≈ marks a conversion by molar mass, not a printed value.

Experiments:
Format in all cases: functional
Escherichia coli [1] = test: In vitro relative hydrolysis rate against Escherichia coli IIIa
Method in brief: (§1)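 Spectrophotometric hydrolysis at 265 nm, substrate exposed to partially purified cell-free β-lactamase preparations; rate expressed as percentage of the cephaloridine rate.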

Enterobacter cloacae [2] = test: In vitro relative hydrolysis rate against Enterobacter Ia; method in brief: as §1
Klebsiella pneumoniae [3] = test: In vitro relative hydrolysis rate against Klebsiella IV; method in brief: as §1
Staphylococcus aureus [4] = test: In vivo efficacy against Staphylococcus aureus infected mice treated at 1 hr and 5 hr post infection
Pseudomonas aeruginosa [5] = test: In vitro relative hydrolysis rate against Pseudomonas Id; method in brief: as §1
Staphylococcus aureus [6] = test: In vitro relative hydrolysis rate against Staphylococcus aureus; method in brief: as §1
Enterobacter cloacae [7] = test: Antibacterial activity against Enterobacter cloacae 265A; details: Enterobacter cloacae; read-out: MIC
Escherichia coli [8] = test: Antibacterial activity against Escherichia coli EC14; details: Escherichia coli; read-out: MIC
Enterobacter cloacae [9] = test: Antibacterial activity against Enterobacter cloacae EB5; details: Enterobacter cloacae; read-out: MIC
Escherichia coli [10] = test: Antibacterial activity against Escherichia coli TEM; details: Escherichia coli; read-out: MIC
Klebsiella pneumoniae [11] = test: microbe, parasite or virus in culture; details: Klebsiella pneumoniae; read-out: MIC
Klebsiella pneumoniae [12] = test: Antibacterial activity against Klebsiella pneumoniae X26; details: Klebsiella pneumoniae; read-out: MIC
Pseudomonas aeruginosa [13] = test: Antibacterial activity against Pseudomonas aeruginosa X528; details: Pseudomonas aeruginosa; read-out: MIC
Pseudomonas aeruginosa [14] = test: Antibacterial activity against Pseudomonas aeruginosa PS18; details: Pseudomonas aeruginosa; read-out: MIC
Staphylococcus aureus [15] = test: Antibacterial activity against penicillin G resistance Staphylococcus aureus; details: Staphylococcus aureus; read-out: MIC
Staphylococcus aureus [16] = test: Antibacterial activity against penicillin G susceptible Staphylococcus aureus; details: Staphylococcus aureus; read-out: MIC
Streptococcus pneumoniae = test: Antibacterial activity against Streptococcus pneumoniae; details: Streptococcus pneumoniae; read-out: MIC
Serratia marcescens = test: Antibacterial activity against Serratia marcescens SE3; details: Serratia marcescens; read-out: MIC
Streptococcus pyogenes = test: Antibacterial activity against Streptococcus pyogenes; details: Streptococcus pyogenes; read-out: MIC
Enterococcus faecium = test: Antibacterial activity against Enterococcus faecium; details: Enterococcus faecium; read-out: MIC
Pseudomonas aeruginosa [17] = test: In vivo efficacy against Pseudomonas aeruginosa infected mice treated at 1 hr and 5 hr post infection; details: Pseudomonas aeruginosa; read-out: ED50
Escherichia coli [18] = test: In vivo efficacy against Escherichia coli infected mice treated at 1 hr and 5 hr post infection; details: Escherichia coli; read-out: ED50
Escherichia coli [19] = test: In vivo efficacy against Escherichia coli infections in mice; details: Escherichia coli; read-out: MIC
Pseudomonas aeruginosa [20] = test: In vivo efficacy against Pseudomonas aeruginosa infections in mice; details: Pseudomonas aeruginosa; read-out: MIC
Staphylococcus aureus [21] = test: In vivo efficacy against Staphylococcus aureus infections in mice; details: Staphylococcus aureus; read-out: MIC
Cavia porcellus = species: Cavia porcellus; test: In vitro relative anticholinergic potential in isolated guinea pig trachea
Method in brief: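 Guinea pig trachea in Krebs' solution at 37.5 °C, 95% O2/5% CO2, pH 7.4, 2 g resting tension. Cumulative carbachol log dose-response curve (3-fold steps) run before and 30 min after adding antagonist at 1 mM. […] Tukey test on log2 dose ratios.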

[22] = Staphylococcus aureus, read-out: ED50

| Structure (SMILES) | MIC (Enterobacter cloacae [7]) | MIC (Escherichia coli [8]) | MIC (Enterobacter cloacae [9]) | MIC (Escherichia coli [10]) | MIC (Klebsiella pneumoniae [11]) | MIC (Klebsiella pneumoniae [12]) | MIC (Pseudomonas aeruginosa [13]) | MIC (Pseudomonas aeruginosa [14]) | MIC (Staphylococcus aureus [15]) | MIC (Staphylococcus aureus [16]) | MIC (Streptococcus pneumoniae) | MIC (Serratia marcescens) | MIC (Streptococcus pyogenes) | MIC (Enterococcus faecium) | ED50 (Pseudomonas aeruginosa [17]) | ED50 (Staphylococcus aureus [4]; [22]) | ED50 (Escherichia coli [18]) | MIC (Escherichia coli [19]) | MIC (Pseudomonas aeruginosa [20]) | MIC (Staphylococcus aureus [21]) | other results |
| --- | --- | --- | --- | --- | --- | --- | --- | --- | --- | --- | --- | --- | --- | --- | --- | --- | --- | --- | --- | --- | --- |
| CO/N=C(\C(=O)N[C@@H]1C(=O)N2C(C(=O)[O-])=C(C[n+]3ccc(CC(=O)NO)cc3)CS[C@H]12)c1csc(N)n1 (stereo in doubt; 11) | – | – | – | – | – | – | – | – | – | – | – | – | – | – | – | – | – | – | – | – | Hydrolysis rate (Escherichia coli [1]): 0.5; Hydrolysis rate (Enterobacter cloacae [2]): 0.4; Hydrolysis rate (Klebsiella pneumoniae [3]): 10.4; ED50 (Staphylococcus aureus [4]): 4 mg/kg; Hydrolysis rate (Pseudomonas aeruginosa [5]): 0.1; Hydrolysis rate (Staphylococcus aureus [6]): 3.4 |
| CO/N=C(\C(=O)N[C@@H]1C(=O)N2C(C(=O)[O-])=C(C[n+]3cc(C)cc(C)c3)CS[C@H]12)c1csc(N)n1 | 8 µg/mL (≈ 15.9 µM) | 0.06 µg/mL (≈ 0.119 µM) | 0.125 µg/mL (≈ 0.249 µM) | 0.06 µg/mL (≈ 0.119 µM) | 8 µg/mL (≈ 15.9 µM) | 0.03 µg/mL (≈ 0.0597 µM) | 4 µg/mL (≈ 7.96 µM) | 8 µg/mL (≈ 15.9 µM) | 2 µg/mL (≈ 3.98 µM) | 1 µg/mL (≈ 1.99 µM) | 0.03 µg/mL (≈ 0.0597 µM) | 0.125 µg/mL (≈ 0.249 µM) | < 0.008 µg/mL | > 128 µg/mL | – | – | – | – | – | – | Hydrolysis rate (Escherichia coli [1]): 0.5; Hydrolysis rate (Enterobacter cloacae [2]): 0.1; Hydrolysis rate (Klebsiella pneumoniae [3]): 1.5; Hydrolysis rate (Pseudomonas aeruginosa [5]): 0.1; Hydrolysis rate (Staphylococcus aureus [6]): 6.1 |
| CO/N=C(\C(=O)N[C@@H]1C(=O)N2C(C(=O)[O-])=C(C[n+]3cccc4cc(O)ccc43)CS[C@H]12)c1csc(N)n1 | 16 µg/mL (≈ 29.6 µM) | 0.03 µg/mL (≈ 0.0555 µM) | 0.5 µg/mL (≈ 0.925 µM) | 0.03 µg/mL (≈ 0.0555 µM) | 4 µg/mL (≈ 7.4 µM) | < 0.008 µg/mL | 8 µg/mL (≈ 14.8 µM) | 8 µg/mL (≈ 14.8 µM) | 2 µg/mL (≈ 3.7 µM) | 1 µg/mL (≈ 1.85 µM) | < 0.008 µg/mL | 0.5 µg/mL (≈ 0.925 µM) | < 0.008 µg/mL | 128 µg/mL (≈ 237 µM) | 29 mg/kg | 1 mg/kg | 0.04 mg/kg | 0.03 µg/mL (≈ 0.0555 µM) | 8 µg/mL (≈ 14.8 µM) | 1 µg/mL (≈ 1.85 µM) | – |
| CO/N=C(\C(=O)N[C@@H]1C(=O)N2C(C(=O)[O-])=C(C[n+]3ccc4c(c3)nc(C)n4C)CS[C@H]12)c1csc(N)n1 | 4 µg/mL (≈ 7.37 µM) | 0.008 µg/mL (≈ 0.0147 µM) | – | 0.008 µg/mL (≈ 0.0147 µM) | 2 µg/mL (≈ 3.69 µM) | 0.008 µg/mL (≈ 0.0147 µM) | 4 µg/mL (≈ 7.37 µM) | 8 µg/mL (≈ 14.7 µM) | – | 2 µg/mL (≈ 3.69 µM) | 0.008 µg/mL (≈ 0.0147 µM) | – | 0.008 µg/mL (≈ 0.0147 µM) | 128 µg/mL (≈ 236 µM) | – | – | – | – | – | – | RAP (Cavia porcellus): 1 |
| CCC(CC)c1cc[n+](CC2=C(C(=O)[O-])N3C(=O)[C@@H](NC(=O)/C(=N\OC)c4csc(N)n4)[C@H]3SC2)cc1 | 16 µg/mL (≈ 29.4 µM) | 0.125 µg/mL (≈ 0.23 µM) | 0.5 µg/mL (≈ 0.918 µM) | 0.06 µg/mL (≈ 0.11 µM) | 8 µg/mL (≈ 14.7 µM) | 0.03 µg/mL (≈ 0.0551 µM) | 16 µg/mL (≈ 29.4 µM) | 64 µg/mL (≈ 118 µM) | 4 µg/mL (≈ 7.34 µM) | 2 µg/mL (≈ 3.67 µM) | 0.015 µg/mL (≈ 0.0275 µM) | 0.5 µg/mL (≈ 0.918 µM) | < 0.008 µg/mL | > 128 µg/mL | 11 mg/kg | 2.5 mg/kg | 0.5 mg/kg | 0.125 µg/mL (≈ 0.23 µM) | 64 µg/mL (≈ 118 µM) | 4 µg/mL (≈ 7.34 µM) | – |
| CO/N=C(\C(=O)N[C@@H]1C(=O)N2C(C(=O)[O-])=C(C[n+]3ccc4nc(C)n(C)c4c3)CS[C@H]12)c1csc(N)n1 | 4 µg/mL (≈ 7.37 µM) | 0.015 µg/mL (≈ 0.0276 µM) | – | 0.015 µg/mL (≈ 0.0276 µM) | 2 µg/mL (≈ 3.69 µM) | 0.015 µg/mL (≈ 0.0276 µM) | 2 µg/mL (≈ 3.69 µM) | 8 µg/mL (≈ 14.7 µM) | – | 2 µg/mL (≈ 3.69 µM) | 0.015 µg/mL (≈ 0.0276 µM) | – | 0.015 µg/mL (≈ 0.0276 µM) | 128 µg/mL (≈ 236 µM) | – | – | – | – | – | – | RAP (Cavia porcellus): 2 |
| CO/N=C(\C(=O)N[C@@H]1C(=O)N2C(C(=O)[O-])=C(C[n+]3cccc(Cl)c3)CS[C@H]12)c1csc(N)n1 | 8 µg/mL (≈ 15.7 µM) | 0.06 µg/mL (≈ 0.118 µM) | 0.25 µg/mL (≈ 0.491 µM) | 0.06 µg/mL (≈ 0.118 µM) | 16 µg/mL (≈ 31.4 µM) | 0.06 µg/mL (≈ 0.118 µM) | 2 µg/mL (≈ 3.93 µM) | 4 µg/mL (≈ 7.86 µM) | 2 µg/mL (≈ 3.93 µM) | 1 µg/mL (≈ 1.96 µM) | 0.015 µg/mL (≈ 0.0295 µM) | 0.06 µg/mL (≈ 0.118 µM) | < 0.008 µg/mL | > 128 µg/mL | > 50 mg/kg | 1.6 mg/kg | 0.14 mg/kg | 0.06 µg/mL (≈ 0.118 µM) | 8 µg/mL (≈ 15.7 µM) | 1 µg/mL (≈ 1.96 µM) | – |
